Our source for the Ki and Ratio values is ChEMBL document CHEMBL1129251 (J Med Chem, 1996).

The target of experiment [1] is T1, Adrenergic receptor alpha-2 (Rattus norvegicus, UniProt P22086+P19328+P22909).
T1 sequence (P22086 whole entry): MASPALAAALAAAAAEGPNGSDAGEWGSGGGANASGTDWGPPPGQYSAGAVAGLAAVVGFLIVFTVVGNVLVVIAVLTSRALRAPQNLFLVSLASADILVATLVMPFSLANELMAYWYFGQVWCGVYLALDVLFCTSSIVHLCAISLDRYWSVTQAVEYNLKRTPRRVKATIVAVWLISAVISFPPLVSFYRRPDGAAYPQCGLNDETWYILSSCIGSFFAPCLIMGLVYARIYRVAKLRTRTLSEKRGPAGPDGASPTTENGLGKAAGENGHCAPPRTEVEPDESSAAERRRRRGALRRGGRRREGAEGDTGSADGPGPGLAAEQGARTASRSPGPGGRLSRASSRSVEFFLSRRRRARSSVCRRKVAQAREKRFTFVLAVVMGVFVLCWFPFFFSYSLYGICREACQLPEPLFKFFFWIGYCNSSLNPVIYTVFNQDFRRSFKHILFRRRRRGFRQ
T1 sequence (P19328 whole entry): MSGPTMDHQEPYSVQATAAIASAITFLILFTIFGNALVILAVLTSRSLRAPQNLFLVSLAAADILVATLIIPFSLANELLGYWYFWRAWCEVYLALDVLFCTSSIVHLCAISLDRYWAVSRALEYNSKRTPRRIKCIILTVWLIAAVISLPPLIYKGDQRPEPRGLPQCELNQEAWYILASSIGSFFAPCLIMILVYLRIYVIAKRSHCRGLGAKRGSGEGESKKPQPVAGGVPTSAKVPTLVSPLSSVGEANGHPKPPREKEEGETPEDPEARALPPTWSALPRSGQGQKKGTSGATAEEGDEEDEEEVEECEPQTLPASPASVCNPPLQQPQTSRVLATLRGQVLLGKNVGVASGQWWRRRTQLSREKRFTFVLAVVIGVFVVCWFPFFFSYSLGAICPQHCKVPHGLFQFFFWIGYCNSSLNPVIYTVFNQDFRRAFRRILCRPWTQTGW
T1 sequence (P22909 whole entry): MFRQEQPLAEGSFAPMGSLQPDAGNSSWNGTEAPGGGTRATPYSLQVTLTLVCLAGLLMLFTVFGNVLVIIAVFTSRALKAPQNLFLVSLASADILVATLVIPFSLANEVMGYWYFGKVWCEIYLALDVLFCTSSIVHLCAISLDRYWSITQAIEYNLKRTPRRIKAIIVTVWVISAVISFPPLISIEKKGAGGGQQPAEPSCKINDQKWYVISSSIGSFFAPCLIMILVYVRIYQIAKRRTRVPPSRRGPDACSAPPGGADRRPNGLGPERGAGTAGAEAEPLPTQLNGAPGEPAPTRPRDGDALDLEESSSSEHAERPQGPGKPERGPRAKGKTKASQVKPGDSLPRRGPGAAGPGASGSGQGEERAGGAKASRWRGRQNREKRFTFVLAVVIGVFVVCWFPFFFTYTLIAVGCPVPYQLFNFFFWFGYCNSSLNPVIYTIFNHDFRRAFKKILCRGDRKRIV
In words: Alpha-2 adrenergic receptor binding affinity was tested against membrane preparations of rat brain. A digest of the protocol:
(§1)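 Rat frontal cortex membranes at about 500 µg/mL protein, labelled with [3H]rauwolscine in Tris buffer pH 7.4 containing 10 mM EDTA. Nonspecific binding set by 10 µM phentolamine. 30 °C for 30 min, then filtration and scintillation counting, in triplicate.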

For experiment [2], the target named is T1, Adrenergic receptor alpha-2. The experiment in a line: Alpha-2 adrenergic receptor binding affinity was tested against membrane preparations of rat brain using 0.2 nM [3H]rauwolscine as radioligand. The procedure, abridged: as §1
Experiment [3] deals with T2, Adrenergic receptor alpha-1 (Rattus norvegicus, UniProt P15823+P23944+P43140).
T2 sequence (P15823 whole entry): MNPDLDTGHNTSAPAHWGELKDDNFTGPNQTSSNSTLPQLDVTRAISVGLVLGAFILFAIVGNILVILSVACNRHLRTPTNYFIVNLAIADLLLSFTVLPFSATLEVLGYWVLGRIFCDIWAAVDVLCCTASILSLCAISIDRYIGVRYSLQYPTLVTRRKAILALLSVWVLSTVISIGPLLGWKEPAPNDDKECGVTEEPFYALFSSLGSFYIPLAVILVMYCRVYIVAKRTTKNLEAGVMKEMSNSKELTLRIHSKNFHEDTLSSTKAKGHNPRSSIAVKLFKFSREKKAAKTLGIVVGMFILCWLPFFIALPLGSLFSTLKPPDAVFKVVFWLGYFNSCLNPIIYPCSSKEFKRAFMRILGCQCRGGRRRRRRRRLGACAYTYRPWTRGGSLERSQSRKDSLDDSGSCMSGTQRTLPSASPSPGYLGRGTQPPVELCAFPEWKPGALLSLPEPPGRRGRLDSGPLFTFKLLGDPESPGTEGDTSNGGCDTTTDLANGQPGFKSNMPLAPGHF
T2 sequence (P23944 whole entry): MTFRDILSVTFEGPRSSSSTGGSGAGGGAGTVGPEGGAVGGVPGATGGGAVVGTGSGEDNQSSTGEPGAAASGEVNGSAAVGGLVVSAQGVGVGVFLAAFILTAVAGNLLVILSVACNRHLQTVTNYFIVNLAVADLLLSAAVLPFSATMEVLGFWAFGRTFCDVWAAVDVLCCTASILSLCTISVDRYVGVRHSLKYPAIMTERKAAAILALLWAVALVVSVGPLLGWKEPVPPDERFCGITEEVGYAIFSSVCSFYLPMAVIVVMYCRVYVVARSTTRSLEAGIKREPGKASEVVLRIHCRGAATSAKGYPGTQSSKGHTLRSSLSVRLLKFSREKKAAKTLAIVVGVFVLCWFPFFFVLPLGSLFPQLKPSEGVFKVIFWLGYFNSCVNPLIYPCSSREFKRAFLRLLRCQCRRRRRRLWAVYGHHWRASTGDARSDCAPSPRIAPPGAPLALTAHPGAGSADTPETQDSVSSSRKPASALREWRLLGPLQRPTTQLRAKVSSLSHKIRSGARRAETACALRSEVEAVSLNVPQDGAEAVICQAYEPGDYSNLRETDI
T2 sequence (P43140 whole entry): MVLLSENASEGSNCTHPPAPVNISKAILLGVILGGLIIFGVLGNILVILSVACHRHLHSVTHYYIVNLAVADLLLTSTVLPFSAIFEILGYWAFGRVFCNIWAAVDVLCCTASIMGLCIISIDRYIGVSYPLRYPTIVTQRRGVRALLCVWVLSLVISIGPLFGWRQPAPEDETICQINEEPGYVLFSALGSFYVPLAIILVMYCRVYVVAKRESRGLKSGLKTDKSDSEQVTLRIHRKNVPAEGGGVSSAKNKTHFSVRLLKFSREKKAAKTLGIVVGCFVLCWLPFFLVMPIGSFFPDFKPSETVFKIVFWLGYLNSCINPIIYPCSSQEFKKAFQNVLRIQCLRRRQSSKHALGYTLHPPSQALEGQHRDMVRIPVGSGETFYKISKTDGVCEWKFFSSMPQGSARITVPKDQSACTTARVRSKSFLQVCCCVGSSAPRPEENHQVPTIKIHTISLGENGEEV
In words: Alpha-1 adrenergic receptor binding affinity in rat brain membranes. The class given is cell membranes. A digest of the protocol: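 Rat frontal cortex membranes, washed in 50 mM Tris-HCl/10 mM MgCl2 pH 7.4, at about 300 µg/mL protein. Labelled with 0.1 nM [3H]prazosin in the same buffer. Nonspecific binding set by 10 µM phentolamine. 30 °C for 30 min, then filtration and scintillation counting, in triplicate.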

A short description of experiment [4]: Selectivity ratio of Ki of alpha-1 adrenergic receptor to alpha-2 receptor.

For orientation: Ki means the equilibrium dissociation constant of an inhibitor or competing ligand from its target. The low end stands for higher affinity, the high end for lower affinity.

In the case of `Cc1cccc(C(C)c2c[nH]cn2)c1C` (configuration not stated) [MEDETOMIDINE], the Ki in experiment [1] was determined as 25 nM.

`CCC(c1c[nH]cn1)c1cccc2ccccc12` (configuration not stated): the inhibitory constant (Ki) in experiment [2] turned out to be 165 nM; in experiment [3] it was 574 nM. Moreover, in experiment [4], the Ratio was 3.48.

In the case of `C/C=C(/c1c[nH]cn1)c1cccc2ccccc12`, the Ki was 1474 nM in experiment [2] and 387 nM in experiment [3]. In experiment [4], the Ratio was 0.26.

As to `C[C@H](N)[C@H](O)c1ccc(O)c(O)c1` [LEVONORDEFRIN], the Ki in experiment [1] was determined as 205 nM; in experiment [3] it was 9221 nM.

Take `C=C(c1c[nH]cn1)c1cccc2ccccc12`: the Ki was found to be 122 nM in experiment [2] and 1734 nM in experiment [3]. Also, the Ratio in experiment [4] stood at 14.2.
